Measured values published in ChEMBL document CHEMBL1629579, “Correlating echinocandin MIC and kinetic inhibition of fks1 mutant glucan synthases for Candida albicans: implications for interpretive breakpoints” (Antimicrob Agents Chemother, 2009).
≈ marks a conversion by molar mass, not a printed value. Numbered stars: 1 amine (or outer) side, 2 acyl side, 3 side chain; on linkers, the order of the positions; unused ones are H or OH. Bridge positions count the residues as written; N and C are the ends. Square brackets hold non-standard residues; d marks the D form. Peptide text beside a SMILES is read from it. * marks the point of attachment. pTerphenylCO(4''-OnC5H11) = CCCCCOc1ccc(-c2ccc(-c3ccc(C(=O)*)cc3)cc2)cc1; Orn(4R-OH,5R-OH) = O=C([C@H](C[C@@H](O)[C@@H](O)N[*:3])N[*:1])[*:2]; hTyr(3S-OH,4S-OH) = N[C@H](C(=O)O)[C@H](O)[C@@H](O)c1ccc(O)cc1; Pro(3S-OH,4S-Me) = C[C@H]1CN[C@H](C(=O)O)[C@H]1O; Hyp = O=C(O)[C@@H]1C[C@@H](O)CN1

What was measured:
[1] = system: Candida albicans; experiment: Antimicrobial activity against Candida albicans SC5314 by M27-A3 method; format: functional
Outline: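 Broth microdilution per CLSI M27-A3 in RPMI 1640, with and without 50% human serum, in triplicate. C. krusei ATCC 6258 and C. parapsilosis ATCC 22019 served as quality-control strains. MIC reported as arithmetic mean of three repetitions on separate days.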

[2] = system: Candida albicans; experiment: Antimicrobial activity against Candida albicans 3107 by M27-A3 method; format: functional
Outline: (§1)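 Broth microdilution per CLSI M27-A3 in RPMI 1640, done in triplicate on three separate days. Each strain was tested with and without 50% human serum. C. krusei ATCC 6258 and C. parapsilosis ATCC 22019 served as QC strains. Arithmetic means are reported, and geometric means were used for comparison.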

[3] = system: Candida albicans; experiment: Antimicrobial activity against Candida albicans 205 harboring FKS1 T1933C mutant gene and FKS1 hotspot1 S645P mutant gene by M27-A3 method; format: functional; outline: as §1
[4] = system: Candida albicans; experiment: Antimicrobial activity against Candida albicans 5415 harboring FKS1 T1933C mutant gene and FKS1 hotspot1 S645P mutant gene by M27-A3 method; format: functional; outline: as §1
[5] = system: Candida albicans; experiment: Antimicrobial activity against Candida albicans 5415 harboring FKS1 T1933C mutant gene and FKS1 hotspot1 S645P mutant gene by M27-A3 method in presence of 50% human serum; format: functional; outline: as §1
[6] = system: Candida albicans; experiment: Antimicrobial activity against Candida albicans 85 harboring FKS1 C1934T mutant gene and FKS1 hotspot1 S645F mutant gene by M27-A3 method in presence of 50% human serum; format: functional; outline: as §1
[7] = system: Candida albicans; experiment: Antimicrobial activity against Candida albicans 149 harboring FKS1 G1942T mutant gene and FKS1 hotspot1 D648Y mutant gene by M27-A3 method; format: functional; outline: as §1
[8] = system: Candida albicans; experiment: Antimicrobial activity against Candida albicans 194 harboring FKS1 C1934T/G4082R mutant gene and FKS1 hotspot1 S645F mutant gene and FKS1 hotspot2 R1361R/H mutant gene by M27-A3 method in presence of 50% human serum; format: functional; outline: as §1
[9] = Inhibition of Candida albicans SC5314 1,3-beta-D-glucan synthase subunit FKS1p
Outline: (§2)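 Enzyme is product-entrapped 1,3-β-D-glucan synthase, enriched from membranes of each strain grown at 37°C with shaking in YPD broth to early stationary phase. Filtration polymerization assay uses [3H]UDPG, started by adding enzyme and run 60 min at 25°C. Echinocandins are added as serial dilutions, with 1% DMSO controls for anidulafungin. IC50 is from a variable-slope sigmoidal fit; values are triplicate arithmetic means.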

[10] = Inhibition of Candida albicans 36082 1,3-beta-D-glucan synthase subunit FKS1p; outline: as §2
[11] = Inhibition of Candida albicans 90028 1,3-beta-D-glucan synthase subunit FKS1p; outline: as §2
[12] = Inhibition of Candida albicans 3107 1,3-beta-D-glucan synthase subunit FKS1p; outline: as §2
[13] = Inhibition of Candida albicans 5415 1,3-beta-D-glucan synthase subunit FKS1p T1933C mutant; outline: as §2
[14] = Inhibition of Candida albicans 90 1,3-beta-D-glucan synthase subunit FKS1p G4082R mutant; outline: as §2
[15] = system: Candida albicans; experiment: Activity at Candida albicans 90028 1,3-beta-D-glucan synthase subunit FKS1p
Outline: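 Glucan synthase from cells grown at 37°C with vigorous shaking to early stationary phase in YPD. Membrane enzyme enriched by product entrapment. Serial echinocandin dilutions; ANF controls held 1% DMSO. Reaction started by adding enzyme, run 60 min at 25°C in a filtration polymerization assay, stopped on ice. IC50 from a variable-slope sigmoidal fit; means of three repetitions on separate days.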

[16] = system: Candida albicans; experiment: Activity at Candida albicans 149 1,3-beta-D-glucan synthase subunit FKS1p G1942T mutant
Outline: (§3)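 Product-entrapped 1,3-β-D-glucan synthase from cells grown in YPD at 37°C to early stationary phase. Wells held 50 mM HEPES pH 7.5, 10% glycerol, 1.5 mg/ml BSA, 25 mM KF, 1 mM EDTA, 25 μM GTP-γ-S, 1 μg enzyme and [3H]UDPG (0.015–2 mM). Reactions ran 60 min at 25°C. Vmax and Km came from Lineweaver-Burke plots, in triplicate.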

[17] = system: Candida albicans; experiment: Activity at Candida albicans 121 1,3-beta-D-glucan synthase subunit FKS1p G4082A mutant; outline: as §3
[18] = system: Candida albicans; experiment: Selectivity ratio of Ki for Candida albicans 119 1,3-beta-D-glucan synthase subunit FKS1p T1921C mutant to Ki for Candida albicans SC5314 wild type 1,3-beta-D-glucan synthase subunit FKS1p
[19] = system: Candida albicans; experiment: Selectivity ratio of Ki for Candida albicans 177 1,3-beta-D-glucan synthase subunit FKS1p T1922C mutant to Ki for Candida albicans SC5314 wild type 1,3-beta-D-glucan synthase subunit FKS1p
[20] = system: Candida albicans; experiment: Selectivity ratio of Ki for Candida albicans 2762 1,3-beta-D-glucan synthase subunit FKS1p T1922C mutant to Ki for Candida albicans SC5314 wild type 1,3-beta-D-glucan synthase subunit FKS1p
[21] = system: Candida albicans; experiment: Selectivity ratio of Ki for Candida albicans 205 1,3-beta-D-glucan synthase subunit FKS1p T1933C mutant to Ki for Candida albicans SC5314 wild type 1,3-beta-D-glucan synthase subunit FKS1p
[22] = system: Candida albicans; experiment: Selectivity ratio of Ki for Candida albicans 89 1,3-beta-D-glucan synthase subunit FKS1p C1934A mutant to Ki for Candida albicans SC5314 wild type 1,3-beta-D-glucan synthase subunit FKS1p
[23] = system: Candida albicans; experiment: Selectivity ratio of Ki for Candida albicans 149 1,3-beta-D-glucan synthase subunit FKS1p G1942T mutant to Ki for Candida albicans SC5314 wild type 1,3-beta-D-glucan synthase subunit FKS1p
[24] = system: Candida albicans; experiment: Selectivity ratio of Ki for Candida albicans 122 1,3-beta-D-glucan synthase subunit FKS1p C1946A mutant to Ki for Candida albicans SC5314 wild type 1,3-beta-D-glucan synthase subunit FKS1p
[25] = system: Candida albicans; experiment: Selectivity ratio of Ki for Candida albicans 121 1,3-beta-D-glucan synthase subunit FKS1p G4082A mutant to Ki for Candida albicans SC5314 wild type 1,3-beta-D-glucan synthase subunit FKS1p
[26] = system: Candida albicans; experiment: Selectivity ratio of Ki for Candida albicans 194 1,3-beta-D-glucan synthase subunit FKS1p C1934T/G4082R mutant to Ki for Candida albicans SC5314 wild type 1,3-beta-D-glucan synthase subunit FKS1p
[27] = system: Candida albicans; experiment: Selectivity ratio of Ki for Candida albicans A15 1,3-beta-D-glucan synthase subunit FKS1p T1933Y mutant to Ki for Candida albicans SC5314 wild type 1,3-beta-D-glucan synthase subunit FKS1p
[28] = system: Candida albicans; experiment: Selectivity ratio of Ki for Candida albicans A15-10 1,3-beta-D-glucan synthase subunit FKS1p T1933C mutant to Ki for Candida albicans SC5314 wild type 1,3-beta-D-glucan synthase subunit FKS1p

| Structure (SMILES) | MIC [1] [µg/mL] | MIC [2] [µg/mL] | MIC [3] [µg/mL] | MIC [4] [µg/mL] | MIC [5] [µg/mL] | MIC [6] [µg/mL] | MIC [7] [µg/mL] | MIC [8] [µg/mL] | Ki [9] [µg/mL] | IC50 [10] [µg/mL] | Ki [10] [µg/mL] | IC50 [11] [µg/mL] | Ki [11] [µg/mL] | Ki [12] [µg/mL] | IC50 [13] [µg/mL] | Ki [13] [µg/mL] | IC50 [14] [µg/mL] | Ki [14] [µg/mL] | Km [15] [µM] | Vmax [15] [nmol/min] | further results |
| --- | --- | --- | --- | --- | --- | --- | --- | --- | --- | --- | --- | --- | --- | --- | --- | --- | --- | --- | --- | --- | --- |
| CCCCCOc1ccc(-c2ccc(-c3ccc(C(=O)N[C@H]4C[C@@H](O)[C@@H](O)NC(=O)[C@@H]5[C@@H](O)[C@@H](C)CN5C(=O)[C@H]([C@@H](C)O)NC(=O)[C@H]([C@H](O)[C@@H](O)c5ccc(O)cc5)NC(=O)[C@@H]5C[C@@H](O)CN5C(=O)[C@H]([C@@H](C)O)NC4=O)cc3)cc2)cc1 [ANIDULAFUNGIN] ({pTerphenylCO(4''-OnC5H11)}-[Orn(4R-OH,5R-OH)]T[Hyp][hTyr(3S-OH,4S-OH)]T[Pro(3S-OH,4S-Me)]; lactam 1-C) | 0.08 (≈ 0.0702 µM) | 0.03 (≈ 0.0263 µM) | 1.33 (≈ 1.17 µM) | 2 (≈ 1.75 µM) | 8 | 8 | 0.83 (≈ 0.728 µM) | 8 | 0.00133 (≈ 0.00117 µM) | 0.00151 (≈ 0.00132 µM) | 0.00143 (≈ 0.00125 µM) | 0.00183 (≈ 0.0016 µM) | 0.00063 (≈ 0.000553 µM) | 0.00167 (≈ 0.00146 µM) | 1.152 (≈ 1.01 µM) | 4.15411 (≈ 3.64 µM) | 0.0406 (≈ 0.0356 µM) | 0.0485 (≈ 0.0425 µM) | 67 | 4.71 | IC50 [9]: 0.00089 µg/mL (≈ 0.000781 µM); IC50 [12]: 0.00312 µg/mL (≈ 0.00274 µM); Km [16]: 32 µM; Vmax [16]: 1.22 nmol/min; Km [17]: 129 µM; Vmax [17]: 4.41 nmol/min; Ratio Ki [18]: > 100; Ratio Ki [19]: > 100; Ratio Ki [20]: > 100; Ratio Ki [21]: > 100; Ratio Ki [22]: > 100; Ratio Ki [23]: > 100; Ratio Ki [24]: > 100; Ratio Ki [25]: > 100; Ratio Ki [26]: > 100; Ratio Ki [27]: > 100; Ratio Ki [28]: > 100 |
| CC[C@H](C)C[C@H](C)CCCCCCCCC(=O)N[C@H]1C[C@@H](O)[C@@H](NCCN)NC(=O)[C@@H]2[C@@H](O)CCN2C(=O)[C@H]([C@H](O)CCN)NC(=O)[C@H]([C@H](O)[C@@H](O)c2ccc(O)cc2)NC(=O)[C@@H]2C[C@@H](O)CN2C(=O)[C@H]([C@@H](C)O)NC1=O [CASPOFUNGIN] | 0.42 (≈ 0.384 µM) | 0.25 (≈ 0.229 µM) | 8 (≈ 7.32 µM) | 8 (≈ 7.32 µM) | 8 | 8 | 2.67 (≈ 2.44 µM) | 8 | 0.00297 (≈ 0.00272 µM) | 0.0009 (≈ 0.000823 µM) | 0.00095 (≈ 0.000869 µM) | 0.0005 (≈ 0.000457 µM) | 0.00046 (≈ 0.000421 µM) | 0.00879 (≈ 0.00804 µM) | 0.6981 (≈ 0.639 µM) | 2.12249 (≈ 1.94 µM) | 0.02043 (≈ 0.0187 µM) | 0.14815 (≈ 0.136 µM) | 67 | 4.71 | Km [16]: 32 µM; Vmax [16]: 1.22 nmol/min; Km [17]: 129 µM; Vmax [17]: 4.41 nmol/min |
